Data: ChEMBL document CHEMBL5705905, “Pharmacological targeting of kinases MST1 and MST2 augments tissue repair and regeneration” (Sci Transl Med, 2016)
Active and inactive are the calls of the source. No cut-off for these calls is given here.

Columns and labels:
[1] = test system: Mus musculus; test: Protection against CCl4-induced mouse assessed as low dead cells at 1 mg/kg, ip administration daily for 10 days by TUNEL staining; format: functional, organism-based; settings: Liver, time 10.0 day
[2] = target: Serine/threonine-protein kinase 33 (Homo sapiens) (UniProt Q9BYT3); test: Inhibition of STK33 (unknown origin) assessed as remaining activity at 1 uM by Kinome scan method relative to control
[3] = target: Mitogen-activated protein kinase 3 (Homo sapiens) (UniProt P27361); test: Inhibition of ERK1 (unknown origin) assessed as remaining activity at 1 uM by Kinome scan method relative to control
[4] = target: Serine/threonine-protein kinase PAK 5 (Homo sapiens) (UniProt Q9P286); test: Inhibition of PAK7 (unknown origin) assessed as remaining activity at 1 uM by Kinome scan method relative to control
[5] = test system: Mus musculus; test: Anti-colitis activity against DSS-induced mouse assessed as suppression in disease activity index at 1 mg/kg, ip administrated daily for over 1 to 21 days; format: functional, organism-based; settings: time 1-21 day
How it was run: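 Colitis was induced in wild-type mice with DSS on days 1–7, with vehicle or 1 mg/kg daily (n = 12 per group). Disease activity index (diarrhea, rectal bleeding) was scored daily over days 1–21. Student's t test at each time point.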

[6] = target: Serine/threonine-protein kinase D1 (Homo sapiens) (UniProt Q15139); test: Inhibition of PRKD1 (unknown origin) assessed as remaining activity at 1 uM by Kinome scan method relative to control
[7] = target: RAC-alpha serine/threonine-protein kinase (Homo sapiens) (UniProt P31749); test: Inhibition of AKT1 (unknown origin) assessed as remaining activity at 1 uM by Kinome scan method relative to control
How it was run: (§1)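 Active-site-dependent competition-binding (KINOMEscan) panel of 468 kinases, test compound at 1 μM (from a 10 mM DMSO stock). Read-out is ctrl% = (test signal − positive control signal)/(negative control signal − positive control signal) × 100. DMSO is the negative control (100%) and a control compound is the positive control (0%). Lower ctrl% means tighter binding.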

[8] = target: Ephrin type-A receptor 4 (Homo sapiens) (UniProt P54764); test: Inhibition of EPHA4 (unknown origin) assessed as remaining activity at 1 uM by Kinome scan method relative to control
[9] = target: Serine/threonine-protein kinase 32C (Homo sapiens) (UniProt Q86UX6); test: Inhibition of YANK3 (unknown origin) assessed as remaining activity at 1 uM by Kinome scan method relative to control
[10] = target: Serine/threonine-protein kinase 38 (Homo sapiens) (UniProt Q15208); test: Inhibition of NDR1 (unknown origin) assessed as remaining activity at 1 uM by Kinome scan method relative to control
[11] = target: SRSF protein kinase 1 (Homo sapiens) (UniProt Q96SB4); test: Inhibition of SRPK1 (unknown origin) assessed as remaining activity at 1 uM by Kinome scan method relative to control
[12] = test system: Mast/stem cell growth factor receptor Kit (Homo sapiens), P10721 [V559D]; test: Inhibition of KIT V559D mutant (unknown origin) assessed as remaining activity at 1 uM by Kinome scan method relative to control
[13] = target: Macrophage colony-stimulating factor 1 receptor (Homo sapiens) (UniProt P07333); test: Inhibition of CSF1R-autoinhibited (unknown origin) assessed as remaining activity at 1 uM by Kinome scan method relative to control
How it was run: (§2)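 Active-site-dependent competition-binding profiling (KINOMEscan) at 1 μM against a 468-kinase panel; compound supplied from a 10 mM DMSO stock. Read-out is ctrl% = (test signal − positive control signal)/(negative control signal − positive control signal) × 100. DMSO is the negative control (100%) and a control compound the positive control (0%). Lower ctrl% means tighter binding.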

[14] = target: Leukocyte tyrosine kinase receptor (Homo sapiens) (UniProt P29376); test: Inhibition of LTK (unknown origin) assessed as remaining activity at 1 uM by Kinome scan method relative to control
[15] = target: Transient receptor potential cation channel subfamily M member 6 (Homo sapiens) (UniProt Q9BX84); test: Inhibition of TRPM6 (unknown origin) assessed as remaining activity at 1 uM by Kinome scan method relative to control
[16] = target: Cyclin-dependent kinase 4/cyclin D1 (Homo sapiens) (UniProt P11802+P24385); test: Inhibition of CDK4/cyclinD1 (unknown origin) assessed as remaining activity at 1 uM by Kinome scan method relative to control; format: protein-complex assay; how it was run: as §2
[17] = target: CDK4/Cyclin D3 (Homo sapiens) (UniProt P11802+P30281); test: Inhibition of CDK4/cyclinD3 (unknown origin) assessed as remaining activity at 1 uM by Kinome scan method relative to control; format: protein-complex assay; how it was run: as §2
[18] = organism: Homo sapiens; test: Inhibition of recombinant His-tagged full-length MST1 D109A mutant (unknown origin) expressing in Escherichia coli assessed as GST-tagged MOB1 phosphorylation level at 0.01 to 1 uM incubated for 15 min by immunoblot analysis; settings: dose 0.01-1 µM
[19] = target: Mitogen-activated protein kinase 11 (Homo sapiens) (UniProt Q15759); test: Inhibition of P38beta (unknown origin) assessed as remaining activity at 1 uM by Kinome scan method relative to control
[20] = target: Serine/threonine-protein kinase 38-like (Homo sapiens) (UniProt Q9Y2H1); test: Inhibition of NDR2 (unknown origin) assessed as remaining activity at 1 uM by Kinome scan method relative to control
[21] = target: Tyrosine-protein kinase ABL1 (Homo sapiens) (UniProt P00519); test: Inhibition of ABL1 (unknown origin) assessed as remaining activity at 1 uM by Kinome scan method relative to control; how it was run: as §1
[22] = target: cGMP-dependent protein kinase 2 (Homo sapiens) (UniProt Q13237); test: Inhibition of PRKG2 (unknown origin) assessed as remaining activity at 1 uM by Kinome scan method relative to control
[23] = target: Ribosomal protein S6 kinase alpha-3 (Homo sapiens) (UniProt P51812); test: Inhibition of N-terminal kinase domain RSK2 (unknown origin) assessed as remaining activity at 1 uM by Kinome scan method relative to control
[24] = test system: Phosphatidylinositol 4,5-bisphosphate 3-kinase catalytic subunit alpha isoform (Homo sapiens), P42336 [E545K]; test: Inhibition of PIK3CA E545K mutant (unknown origin) assessed as remaining activity at 1 uM by Kinome scan method relative to control
[25] = target: Serine/threonine-protein kinase SIK1 (Homo sapiens) (UniProt P57059); test: Inhibition of SIK (unknown origin) assessed as remaining activity at 1 uM by Kinome scan method relative to control
[26] = target: Dual specificity mitogen-activated protein kinase kinase 1 (Homo sapiens) (UniProt Q02750); test: Inhibition of MEK1 (unknown origin) assessed as remaining activity at 1 uM by Kinome scan method relative to control
[27] = test system: Mus musculus; test: In vivo inhibition of MST1/2 in mouse assessed as MOB1 phosphorylation level at 1 mg/kg, ip administration and measured after between 1.5 to 6 hrs by immunoblot analysis; format: functional, organism-based; settings: time 1.5-6 hrs
How it was run: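 Wild-type mice received 1 mg/kg intraperitoneally, with vehicle of 0.1% citric acid aqueous solution containing 20% Kolliphor HS 15. Livers were harvested over 0–12 h and lysates immunoblotted for p-MOB1 and p-YAP, normalized to control. Means ± SD, n = 3.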

Chain of SRSF protein kinase 1 (Homo sapiens) (Q96SB4 whole entry): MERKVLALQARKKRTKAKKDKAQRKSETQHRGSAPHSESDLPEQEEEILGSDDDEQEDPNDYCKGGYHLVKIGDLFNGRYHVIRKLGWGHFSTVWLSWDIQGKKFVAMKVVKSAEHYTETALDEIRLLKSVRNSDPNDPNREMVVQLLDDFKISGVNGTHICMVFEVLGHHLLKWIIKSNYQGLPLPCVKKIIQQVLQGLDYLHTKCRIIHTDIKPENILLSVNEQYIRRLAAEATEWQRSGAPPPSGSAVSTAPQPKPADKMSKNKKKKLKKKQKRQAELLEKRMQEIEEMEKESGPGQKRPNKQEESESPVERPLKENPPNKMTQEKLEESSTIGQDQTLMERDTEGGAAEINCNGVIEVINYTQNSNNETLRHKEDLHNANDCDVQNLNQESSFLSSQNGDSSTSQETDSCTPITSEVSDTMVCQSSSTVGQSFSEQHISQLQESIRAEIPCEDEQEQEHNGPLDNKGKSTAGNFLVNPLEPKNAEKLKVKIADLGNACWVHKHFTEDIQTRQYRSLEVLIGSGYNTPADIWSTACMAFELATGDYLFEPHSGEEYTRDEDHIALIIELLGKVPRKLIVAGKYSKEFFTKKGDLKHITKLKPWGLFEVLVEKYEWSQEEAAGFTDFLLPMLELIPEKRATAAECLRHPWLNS
Chain of Serine/threonine-protein kinase 38-like (Homo sapiens) (Q9Y2H1 2-464 limits assumed): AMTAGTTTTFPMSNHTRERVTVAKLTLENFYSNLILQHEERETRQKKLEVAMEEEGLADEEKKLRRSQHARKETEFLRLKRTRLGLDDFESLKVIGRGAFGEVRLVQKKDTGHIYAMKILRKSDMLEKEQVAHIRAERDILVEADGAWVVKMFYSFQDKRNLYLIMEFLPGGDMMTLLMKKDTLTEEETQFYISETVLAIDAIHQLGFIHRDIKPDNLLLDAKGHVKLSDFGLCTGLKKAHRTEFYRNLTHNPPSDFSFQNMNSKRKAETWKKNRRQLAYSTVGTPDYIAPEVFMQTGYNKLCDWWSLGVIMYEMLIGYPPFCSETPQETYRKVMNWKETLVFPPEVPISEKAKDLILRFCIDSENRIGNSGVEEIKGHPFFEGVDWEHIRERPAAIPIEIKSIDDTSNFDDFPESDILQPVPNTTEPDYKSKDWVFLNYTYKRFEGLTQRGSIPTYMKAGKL
Chain of RAC-alpha serine/threonine-protein kinase (Homo sapiens) (P31749 whole entry): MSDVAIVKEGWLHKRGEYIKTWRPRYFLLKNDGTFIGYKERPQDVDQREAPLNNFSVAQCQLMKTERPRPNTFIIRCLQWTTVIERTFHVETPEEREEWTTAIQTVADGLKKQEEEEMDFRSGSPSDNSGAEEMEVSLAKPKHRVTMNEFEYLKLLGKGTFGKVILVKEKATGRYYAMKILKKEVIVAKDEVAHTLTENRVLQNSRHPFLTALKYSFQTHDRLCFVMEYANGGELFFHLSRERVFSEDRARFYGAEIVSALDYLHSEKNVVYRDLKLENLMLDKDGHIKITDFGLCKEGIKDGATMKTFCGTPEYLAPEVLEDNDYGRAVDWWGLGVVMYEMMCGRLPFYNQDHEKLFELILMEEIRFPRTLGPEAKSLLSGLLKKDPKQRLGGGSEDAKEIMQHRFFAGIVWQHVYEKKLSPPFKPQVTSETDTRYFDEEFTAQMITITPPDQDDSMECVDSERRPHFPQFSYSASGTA
Chain of Serine/threonine-protein kinase 38 (Homo sapiens) (Q15208 2-465 limits assumed): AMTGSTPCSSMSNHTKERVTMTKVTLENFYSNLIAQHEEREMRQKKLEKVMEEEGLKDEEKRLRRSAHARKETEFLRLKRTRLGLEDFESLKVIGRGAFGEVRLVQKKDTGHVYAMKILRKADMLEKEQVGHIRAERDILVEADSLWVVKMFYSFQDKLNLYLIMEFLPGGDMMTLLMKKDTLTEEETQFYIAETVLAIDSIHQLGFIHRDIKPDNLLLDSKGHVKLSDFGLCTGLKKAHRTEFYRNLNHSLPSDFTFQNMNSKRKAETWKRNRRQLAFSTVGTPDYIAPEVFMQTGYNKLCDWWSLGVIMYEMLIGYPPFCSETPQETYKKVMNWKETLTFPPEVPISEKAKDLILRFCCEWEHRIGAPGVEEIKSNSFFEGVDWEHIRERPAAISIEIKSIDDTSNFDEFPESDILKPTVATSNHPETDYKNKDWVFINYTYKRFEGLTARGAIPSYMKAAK
Chain of Serine/threonine-protein kinase D1 (Homo sapiens) (Q15139 whole entry): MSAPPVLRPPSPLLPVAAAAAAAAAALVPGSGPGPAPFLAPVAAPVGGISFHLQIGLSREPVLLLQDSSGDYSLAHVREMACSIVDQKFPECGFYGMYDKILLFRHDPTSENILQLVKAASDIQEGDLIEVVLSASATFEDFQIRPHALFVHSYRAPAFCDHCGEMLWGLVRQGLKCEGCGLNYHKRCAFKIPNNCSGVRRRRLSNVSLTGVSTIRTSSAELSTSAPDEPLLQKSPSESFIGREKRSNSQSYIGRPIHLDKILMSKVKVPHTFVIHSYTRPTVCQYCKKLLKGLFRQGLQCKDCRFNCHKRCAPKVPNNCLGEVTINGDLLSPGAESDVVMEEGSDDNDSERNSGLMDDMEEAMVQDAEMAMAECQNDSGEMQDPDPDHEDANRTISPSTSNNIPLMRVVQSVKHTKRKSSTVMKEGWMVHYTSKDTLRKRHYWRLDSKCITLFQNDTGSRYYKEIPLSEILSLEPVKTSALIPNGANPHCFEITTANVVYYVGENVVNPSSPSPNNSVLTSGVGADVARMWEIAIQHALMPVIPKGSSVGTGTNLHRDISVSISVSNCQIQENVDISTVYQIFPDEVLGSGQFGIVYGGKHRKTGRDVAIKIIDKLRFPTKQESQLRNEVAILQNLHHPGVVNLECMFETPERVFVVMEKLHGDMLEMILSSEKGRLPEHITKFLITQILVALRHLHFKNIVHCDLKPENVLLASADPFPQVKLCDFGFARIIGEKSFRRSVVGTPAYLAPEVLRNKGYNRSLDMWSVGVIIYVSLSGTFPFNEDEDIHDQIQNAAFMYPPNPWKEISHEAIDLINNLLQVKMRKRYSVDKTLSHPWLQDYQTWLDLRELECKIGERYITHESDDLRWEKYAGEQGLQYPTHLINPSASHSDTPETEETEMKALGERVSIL
Chain of Mitogen-activated protein kinase 11 (Homo sapiens) (Q15759 whole entry): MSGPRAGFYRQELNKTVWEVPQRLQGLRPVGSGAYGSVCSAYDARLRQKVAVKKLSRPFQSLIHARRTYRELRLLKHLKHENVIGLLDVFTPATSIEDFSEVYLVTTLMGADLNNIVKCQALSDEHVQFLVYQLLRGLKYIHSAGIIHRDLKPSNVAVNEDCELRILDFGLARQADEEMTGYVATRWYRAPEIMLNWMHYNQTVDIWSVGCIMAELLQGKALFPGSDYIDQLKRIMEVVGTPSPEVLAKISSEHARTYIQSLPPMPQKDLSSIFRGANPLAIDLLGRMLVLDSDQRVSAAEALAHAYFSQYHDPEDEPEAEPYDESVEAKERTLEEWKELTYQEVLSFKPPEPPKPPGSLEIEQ
Chain of Phosphatidylinositol 4,5-bisphosphate 3-kinase catalytic subunit alpha isoform (Homo sapiens), P42336 [E545K] (P42336 whole entry E545K, canonical isoform): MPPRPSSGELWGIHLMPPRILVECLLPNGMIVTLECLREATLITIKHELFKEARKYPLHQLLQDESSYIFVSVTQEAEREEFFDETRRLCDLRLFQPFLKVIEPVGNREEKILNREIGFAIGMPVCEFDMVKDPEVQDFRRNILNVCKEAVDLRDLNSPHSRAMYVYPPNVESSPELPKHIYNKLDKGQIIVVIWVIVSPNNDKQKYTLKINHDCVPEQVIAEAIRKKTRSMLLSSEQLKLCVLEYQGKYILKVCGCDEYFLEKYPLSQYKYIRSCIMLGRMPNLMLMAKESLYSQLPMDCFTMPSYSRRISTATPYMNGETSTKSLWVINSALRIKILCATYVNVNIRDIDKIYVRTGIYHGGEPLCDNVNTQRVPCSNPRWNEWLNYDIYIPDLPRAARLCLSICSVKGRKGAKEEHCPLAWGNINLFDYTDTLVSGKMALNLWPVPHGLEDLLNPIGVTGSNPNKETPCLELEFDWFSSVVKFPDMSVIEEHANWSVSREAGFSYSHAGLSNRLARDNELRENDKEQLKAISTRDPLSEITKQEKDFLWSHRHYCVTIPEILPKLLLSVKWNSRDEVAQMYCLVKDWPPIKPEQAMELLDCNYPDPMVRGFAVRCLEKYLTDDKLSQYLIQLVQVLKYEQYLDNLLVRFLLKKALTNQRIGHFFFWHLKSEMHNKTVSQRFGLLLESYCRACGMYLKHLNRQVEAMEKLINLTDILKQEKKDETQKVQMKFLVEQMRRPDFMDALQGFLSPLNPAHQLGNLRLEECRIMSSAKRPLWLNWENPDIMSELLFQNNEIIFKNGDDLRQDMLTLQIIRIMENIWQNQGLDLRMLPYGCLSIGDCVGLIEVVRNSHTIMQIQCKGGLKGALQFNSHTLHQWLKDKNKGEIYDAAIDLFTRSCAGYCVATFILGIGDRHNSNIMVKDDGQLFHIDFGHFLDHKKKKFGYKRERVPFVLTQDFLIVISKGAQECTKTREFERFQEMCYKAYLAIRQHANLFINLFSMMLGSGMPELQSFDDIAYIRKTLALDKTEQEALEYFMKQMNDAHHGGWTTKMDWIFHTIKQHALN
Chain of Serine/threonine-protein kinase 32C (Homo sapiens) (Q86UX6 whole entry): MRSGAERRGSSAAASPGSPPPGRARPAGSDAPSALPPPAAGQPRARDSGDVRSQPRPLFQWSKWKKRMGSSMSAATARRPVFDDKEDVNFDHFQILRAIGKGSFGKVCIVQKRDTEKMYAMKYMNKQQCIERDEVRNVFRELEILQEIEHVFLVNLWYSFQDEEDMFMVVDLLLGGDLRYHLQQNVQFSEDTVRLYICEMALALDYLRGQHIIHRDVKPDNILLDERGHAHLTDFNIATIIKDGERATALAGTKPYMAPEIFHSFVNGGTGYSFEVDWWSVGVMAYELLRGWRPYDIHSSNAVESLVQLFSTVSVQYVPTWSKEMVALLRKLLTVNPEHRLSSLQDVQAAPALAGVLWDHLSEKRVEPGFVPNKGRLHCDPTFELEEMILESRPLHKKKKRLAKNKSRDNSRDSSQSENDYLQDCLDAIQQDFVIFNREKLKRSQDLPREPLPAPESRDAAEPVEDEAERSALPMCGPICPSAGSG

## CN1C(=O)c2sccc2N(C)c2nc(Nc3ccc(S(N)(=O)=O)cc3)ncc21
[1]
  Activity: Active
[2]
  Activity: 97%
[3]
  Activity: 100%
[4]
  Activity: 85%
[5]
  Activity: Active
[6]
  Activity: 98%
[7]
  Activity: 100%
[8]
  Activity: 100%
[9]
  Activity: 100%
[10]
  Activity: 62%
[11]
  Activity: 65%
[12]
  Activity: 97%
[13]
  Activity: 87%
[14]
  Activity: 100%
[15]
  Activity: 94%
[16]
  Activity: 93%
[17]
  Activity: 100%
[18]
  inhibition: Active
[19]
  Activity: 83%
[20]
  Activity: 82%
[21]
  Activity: 21%
[22]
  Activity: 95%
[23]
  Activity: 76%
[24]
  Activity: 49%
[25]
  Activity: 100%
[26]
  Activity: 91%
[27]
  inhibition: Active
